Laboratory results: ChEMBL document CHEMBL1121680, “2,4-Diamino-5-benzylpyrimidines and analogues as antibacterial agents. 5. 3',5'-Dimethoxy-4'-substituted-benzyl analogues of trimethoprim” (J Med Chem, 1981)
Each block holds one molecule with its values, some of them ahead of it.

Assays:
[1] = molecular target: T1, Dihydrofolate reductase (Rattus norvegicus) (UniProt Q920D2); experiment: Compound was tested for inhibitory activity against Dihydrofolate reductase of rat liver at 2000 M
T1 sequence (whole entry): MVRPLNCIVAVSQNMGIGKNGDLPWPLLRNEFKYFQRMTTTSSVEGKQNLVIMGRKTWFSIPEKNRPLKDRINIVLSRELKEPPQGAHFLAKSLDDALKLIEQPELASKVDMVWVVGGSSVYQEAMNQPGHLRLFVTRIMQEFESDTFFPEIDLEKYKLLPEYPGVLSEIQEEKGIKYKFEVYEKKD

[2] = molecular target: T1, Dihydrofolate reductase (Rattus norvegicus); experiment: Compound was tested for inhibitory activity against Dihydrofolate reductase of rat liver at 2400 M
[3] = molecular target: T1, Dihydrofolate reductase (Rattus norvegicus); experiment: Percent inhibition of compound against Dihydrofolate Reductase of rat liver at 27400 M
Dihydrofolate reductase = molecular target: T2, Dihydrofolate reductase (Rattus norvegicus, UniProt Q920D2); experiment: Inhibition of rat liver Dihydrofolate reductase.; settings: read-out: I50
T2 sequence (Q920D2 whole entry): T1 sequence (whole entry)

Oryctolagus cuniculus = experiment: Peak serum concentration reached within 1 hr of administration of 5 mg/kg oral dose; assay type: functional, organism-based; parameters: dose 5 mg/kg
[4] = molecular target: T1, Dihydrofolate reductase (Rattus norvegicus); experiment: PCompound was tested for inhibitory activity against Dihydrofolate reductase of rat liver at 40000 M
[5] = molecular target: T1, Dihydrofolate reductase (Rattus norvegicus); experiment: Compound was tested for inhibitory activity against Dihydrofolate reductase of rat liver at 10000; settings: concentration not given here
[6] = molecular target: T1, Dihydrofolate reductase (Rattus norvegicus); experiment: Compound was tested for inhibitory activity against Dihydrofolate reductase of rat liver at 29000 M
[7] = molecular target: T1, Dihydrofolate reductase (Rattus norvegicus); experiment: Percent inhibition of compound against Dihydrofolate Reductase(DHFR) of rat liver at 40000 M
[8] = molecular target: T1, Dihydrofolate reductase (Rattus norvegicus); experiment: Percent inhibition of compound against Dihydrofolate Reductase of rat liver at 16000 M
Mus musculus [9] = species on record: Mus musculus; settings: Serum
Mus musculus [10] = species on record: Mus musculus; settings: Serum; remark: listed apart in the source
Mus musculus [11] = experiment: Concentration of compound in serum of mouse 30 min after oral administration of 2 mg dose; assay type: functional, organism-based
Outline: (§1)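 Single po dose (10 or 2 mg per mouse) to groups of three mice (18–20 g); ~0.2 mL blood drawn from supraorbital plexus at 10–360 min and pooled; serum drug level assayed microbiologically with Bacillus pumilus as test organism. Half-life calculated from curve slopes once compound apparently evenly distributed.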

Mus musculus [12] = experiment: Concentration of compound in serum of mouse 10 min after oral administration of 2 mg dose; assay type: functional, organism-based; outline: as §1
Klebsiella pneumoniae [13] = experiment: Antimicrobial activity against Klebsiella pneumoniae CN3632 in mice in experiment 1; assay type: functional, Mus musculus
Mus musculus [14] = experiment: Concentration of compound in serum of mouse 180 min after oral administration of 2 mg dose; assay type: functional, organism-based; outline: as §1
Mus musculus [15] = experiment: Concentration of compound in serum of mouse 360 min after oral administration of 2 mg dose; assay type: functional, organism-based; outline: as §1
Staphylococcus aureus [16] = experiment: Antimicrobial activity against Staphylococcus aureus CN491 in mice in experiment 3; assay type: functional, Mus musculus
Staphylococcus aureus [17] = experiment: Antimicrobial activity against Staphylococcus aureus CN491 in mice in experiment 2; assay type: functional, Mus musculus
Escherichia coli [18] = experiment: Antimicrobial activity against Escherichia coli CN348 in mice in experiment 1; assay type: functional, Mus musculus
Staphylococcus aureus [19] = experiment: Antimicrobial activity against Staphylococcus aureus CN491 in mice in experiment 1; assay type: functional, Mus musculus
Mus musculus [20] = experiment: Concentration of compound in serum of mouse 90 min after oral administration of 10 mg dose; assay type: functional, organism-based; outline: as §1
Streptococcus pyogenes [21] = experiment: Antimicrobial activity against streptococcus pyogenes CN10 in mice in experiment 2; assay type: functional, Mus musculus
Proteus vulgaris [22] = experiment: Antimicrobial activity against Proteus vulgaris CN329 in mice in experiment 2; assay type: functional, Mus musculus
Mus musculus [23] = experiment: Concentration of compound in serum of mouse 30 min after oral administration of 10 mg dose; assay type: functional, organism-based; outline: as §1
Escherichia coli [24] = experiment: Antimicrobial activity against Escherichia coli CN348 in mice in experiment 2; assay type: functional, Mus musculus
Mus musculus [25] = experiment: Concentration of compound in serum of mouse 180 min after oral administration of 10 mg dose; assay type: functional, organism-based; outline: as §1
Proteus vulgaris [26] = experiment: Antimicrobial activity against Proteus vulgaris CN329 in mice in experiment 1; assay type: functional, Mus musculus
Escherichia coli [27] = experiment: Antimicrobial activity against Escherichia coli CN348 in mice in experiment 3; assay type: functional, Mus musculus
Mus musculus [28] = experiment: Half-life in serum of mice after oral administration of 10 mg dose; assay type: functional, organism-based; outline: as §1
Mus musculus [29] = experiment: Half-life in serum of mice after oral administration of 2 mg dose; assay type: functional, organism-based; outline: as §1
Streptococcus pyogenes [30] = experiment: Antimicrobial activity against streptococcus pyogenes CN10 in mice in experiment 3; assay type: functional, Mus musculus
Mus musculus [31] = experiment: Concentration of compound in serum of mouse 10 min after oral administration of 10 mg dose; assay type: functional, organism-based; outline: as §1
Klebsiella pneumoniae [32] = experiment: Antimicrobial activity against Klebsiella pneumoniae CN3632 in mice in experiment 3; assay type: functional, Mus musculus
Mus musculus [33] = experiment: Concentration of compound in serum of mouse 360 min after oral administration of 10 mg dose; assay type: functional, organism-based; outline: as §1
Mus musculus [34] = experiment: Concentration of compound in serum of mouse 90 min after oral administration of 2 mg dose; assay type: functional, organism-based; outline: as §1
[35] = molecular target: T1, Dihydrofolate reductase (Rattus norvegicus); experiment: Compound was tested for inhibitory activity against Dihydrofolate reductase of rat liver at 10000 M
[36] = molecular target: T1, Dihydrofolate reductase (Rattus norvegicus); experiment: Compound was tested for inhibitory activity against Dihydrofolate reductase of rat liver at 40000 M

Structure (SMILES): COc1cc(Cc2cnc(N)nc2N)cc(OC)c1OCc1ccc([N+](=O)[O-])cc1
inhibition [1]: 23%

Structure (SMILES): COc1cc(Cc2cnc(N)nc2N)cc(OC)c1OCCCCCCN1C(=O)c2ccccc2C1=O
inhibition [2]: 25%

Structure (SMILES): COc1cc(Cc2cnc(N)nc2N)cc(OC)c1C
IC50 (Dihydrofolate reductase): 120 µM

Structure (SMILES): COc1cc(Cc2cnc(N)nc2N)cc(OC)c1Oc1ccc([N+](=O)[O-])cc1
IC50 (Dihydrofolate reductase): 50 µM

Structure (SMILES): COc1cc(Cc2cnc(N)nc2N)cc(OC)c1Oc1ccc(NC(=O)CBr)cc1
inhibition [6]: 37%

Structure (SMILES): COc1cc(COc2c(OC)cc(Cc3cnc(N)nc3N)cc2OC)cc(OC)c1OC
IC50 (Dihydrofolate reductase): 15 µM

Structure (SMILES): COc1cc(Cc2cnc(N)nc2N)cc(OC)c1OC
T1/2 (Mus musculus [9]): 0.76 h
Concentration (Oryctolagus cuniculus): 2 µg/mL
T1/2 (Mus musculus [10]): 2.7 h

Structure (SMILES): COc1cc(Cc2cnc(N)nc2N)cc(OC)c1OCCCN1CCN(C)CC1
inhibition [36]: 36%

More lines, main results first:

inhibition [3]: 32%
Structure (SMILES): COc1cc(Cc2cnc(N)nc2N)cc(OC)c1OCC(O)CO (stereo not given)

IC50 (Dihydrofolate reductase): 296 µM
Structure (SMILES): COc1cc(Cc2cnc(N)nc2N)cc(OC)c1OCCCCCC(=O)O

inhibition [4]: 16%
Structure (SMILES): COCCOc1c(OC)cc(Cc2cnc(N)nc2N)cc1OC
Concentration (Oryctolagus cuniculus): 2 µg/mL

inhibition [5]: 24%
Structure (SMILES): COc1cc(Cc2cnc(N)nc2N)cc(OC)c1OCCCO

inhibition [7]: 9%
Structure (SMILES): COc1cc(Cc2cnc(N)nc2N)cc(OC)c1OC(C)C

inhibition [8]: 23%
Structure (SMILES): COc1cc(Cc2cnc(N)nc2N)cc(OC)c1OCC1CO1 (stereo not given)

IC50 (Dihydrofolate reductase): 600 µM
Structure (SMILES): COc1cc(Cc2cnc(N)nc2N)cc(OC)c1OCCCl

IC50 (Dihydrofolate reductase): 250 µM
Structure (SMILES): COc1cc(Cc2cnc(N)nc2N)cc(OC)c1OCCCCl
Concentration (Mus musculus [11]): 2.9 µg/mL
Concentration (Mus musculus [12]): 7 µg/mL
ED50 (Klebsiella pneumoniae [13]): 1 mg mouse-1
Concentration (Mus musculus [14]): 0.7 µg/mL
Concentration (Mus musculus [15]): 0.24 µg/mL
ED50 (Staphylococcus aureus [16]): 7.1 mg mouse-1
ED50 (Staphylococcus aureus [17]): >10 mg mouse-1
ED50 (Escherichia coli [18]): 6.2 mg mouse-1
ED50 (Staphylococcus aureus [19]): 2.1 mg mouse-1
Concentration (Mus musculus [20]): 26 µg/mL
ED50 (Streptococcus pyogenes [21]): 3.3 mg mouse-1
ED50 (Proteus vulgaris [22]): >10 mg mouse-1
Concentration (Mus musculus [23]): 31 µg/mL
ED50 (Escherichia coli [24]): 9.4 mg mouse-1
Concentration (Mus musculus [25]): 15 µg/mL
ED50 (Proteus vulgaris [26]): 8.2 mg mouse-1
ED50 (Escherichia coli [27]): >10 mg mouse-1
T1/2 (Mus musculus [28]): 2.4 h
T1/2 (Mus musculus [29]): 1.9 h
ED50 (Streptococcus pyogenes [30]): 7.2 mg mouse-1
Concentration (Mus musculus [31]): 41 µg/mL
ED50 (Klebsiella pneumoniae [32]): >10 mg mouse-1
Concentration (Mus musculus [33]): 7 µg/mL
Concentration (Mus musculus [34]): 1.3 µg/mL

inhibition [35]: 39%
Structure (SMILES): COc1cc(Cc2cnc(N)nc2N)cc(OC)c1OCCCN

IC50 (Dihydrofolate reductase): 560 µM
Structure (SMILES): COc1cc(Cc2cnc(N)nc2N)cc(OC)c1OCCCCCCN
